From ChEMBL document CHEMBL4765234 (J Med Chem, 2016)
The source made the active and inactive calls. The calls are words filed in the database; no cut-off is given here.

What was measured:
[1] = target: Free fatty acid receptor 1 (Homo sapiens, UniProt O14842); assay: Displacement of [3H]-(S)-2-(6-((2',6'-dimethyl-4'-(3-(methylsulfonyl)propoxy)biphenyl-3-yl)methoxy)-2,3-dihydrobenzofuran-3-yl)acetic acid from human recombinant full-length GPR40 expressed in human HEK293 cell membrane assessed as Koff rate measured after 2 hrs by radioligand competitive assay; format: cell membranes; settings: filed as agonist
[2] = Drug metabolism in rat hepatocytes assessed as demethylation by LC-MS/MS analysis; format: ADME, cell-based, Hepatocyte
[3] = Drug metabolism in dog hepatocytes assessed as demethylation by LC-MS/MS analysis; format: ADME, cell-based, Canis lupus familiaris, Hepatocyte
[4] = Clearance in rat plasma at 3 mg/kg, po or 1 mg/kg, iv by LC/MS/MS analysis; format: ADME, organism-based
Summary of the method: (§1)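 Mice, rats and beagle dogs were dosed. Blood was collected into EDTA at set time points and processed to plasma for LC/MS/MS bioanalysis. Parameters were derived by noncompartmental analysis.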

[5] = Half-life in rat at 3 mg/kg, po or 1 mg/kg, iv by LC/MS/MS analysis; format: ADME, organism-based; settings: in vivo
Summary of the method: (§2)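 Dosed to mice, rats or beagle dogs. Blood collected at selected time points with EDTA anticoagulant, processed to plasma and analysed by LC/MS/MS. Parameters obtained by noncompartmental analysis.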

[6] = Cmax in rat plasma at 3 mg/kg, po or 1 mg/kg, iv by LC/MS/MS analysis; format: ADME, organism-based; design: dose 3 mg/kg; summary of the method: as §1
[7] = Tmax in mouse at 3 mg/kg, po or 1 mg/kg, iv by LC/MS/MS analysis; format: ADME, organism-based; settings: in vivo; summary of the method: as §2
[8] = Tmax in dog at 3 mg/kg, po or 1 mg/kg, iv by LC/MS/MS analysis; format: ADME, organism-based, Canis lupus familiaris; settings: in vivo; summary of the method: as §2
[9] = Elimination half-life in rat plasma at 3 mg/kg, po or 1 mg/kg, iv by LC/MS/MS analysis; format: ADME, organism-based; settings: read-out: beta t1/2 (converted); summary of the method: as §2
[10] = Elimination half-life in mouse plasma at 3 mg/kg, po or 1 mg/kg, iv by LC/MS/MS analysis; format: ADME, organism-based; summary of the method: as §2
[11] = Cmax in type 2 diabetic mellitus human at 270 mg, po administered as single dose; format: ADME, organism-based; design: route oral, dose 270 mg; settings: in vivo
Summary of the method: (§3)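 Type 2 diabetic subjects each received a single oral dose. Plasma drug levels were followed over time. Parameters were derived by noncompartmental analysis and reported as geometric means with CV%. CL/F is apparent total clearance and Vz/F is apparent terminal-phase volume.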

[12] = Cmax in type 2 diabetic mellitus human at 540 mg, po administered as single dose; format: ADME, organism-based; design: route oral, dose 540 mg; settings: in vivo; summary of the method: as §3
[13] = Tmax in type 2 diabetic mellitus human at 540 mg, po administered as single dose; format: ADME, organism-based; settings: in vivo
Summary of the method: (§4)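 Single oral dose given to type 2 diabetic subjects; plasma drug levels followed over time. Cmax, Tmax, terminal half-life, AUC(0−∞), CL/F and Vz/F obtained by noncompartmental analysis and reported as geometric means with CV%.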

[14] = Half life in type 2 diabetic mellitus human at 540 mg, po administered as single dose; format: ADME, organism-based; settings: in vivo
[15] = Cmax in type 2 diabetic mellitus human at 1080 mg, po administered as single dose; format: ADME, organism-based; design: route oral, dose 1080 mg; settings: in vivo; summary of the method: as §3
[16] = Tmax in type 2 diabetic mellitus human at 1080 mg, po administered as single dose; format: ADME, organism-based; settings: in vivo; summary of the method: as §4
[17] = AUC ( 0 to infinity) in type 2 diabetic mellitus human at 1080 mg, po administered as single dose; format: ADME, organism-based; design: time infinity, route oral, dose 1080 mg; settings: in vivo; summary of the method: as §3
[18] = AUC in hyperglycemic Balb/c mouse plasma at greater than 0.58 mg/kg measured upto 60 mins; format: ADME, organism-based; design: dose 0.58 mg/kg, time <=60
[19] = Drug metabolism in human hepatocytes assessed as O-dealkylation by measuring 4-((2,3-dihydrospiro[indene-1,4'-piperidine]-1'-yl)methyl)benzoic acid metabolite formation by LC-MS/MS analysis; format: ADME, cell-based, Hepatocyte
[20] = Drug metabolism in dog hepatocytes assessed as O-dealkylation by measuring 4-((2,3-dihydrospiro[indene-1,4'-piperidine]-1'-yl)methyl)benzoic acid metabolite formation by LC-MS/MS analysis; format: ADME, cell-based, Canis lupus familiaris, Hepatocyte
[21] = Clearance in rat plasma at 10 mg/kg, po or 3 mg/kg, iv by LC/MS/MS analysis; format: ADME, organism-based
Summary of the method: (§5)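 Dosing was oral and intravenous in mice, rats or beagle dogs. Blood was drawn at set time points into EDTA and processed to plasma. Plasma was assayed by LC/MS/MS. Clearance, Cmax and terminal half-life were derived by noncompartmental analysis.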

[22] = Volume of distribution at steady state in dog at 5 mg/kg, po or 1 mg/kg, iv by LC/MS/MS analysis; format: ADME, organism-based, Canis lupus familiaris; settings: in vivo, read-out: Vdss
Summary of the method: (§6)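 Mice, rats and beagle dogs dosed; blood drawn at set times into EDTA, processed to plasma and assayed by LC/MS/MS. Parameters (clearance, Vdss, terminal half-life, Cmax, Tmax, oral bioavailability) derived by noncompartmental analysis.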

[23] = Half-life in mouse at 10 mg/kg, po or 1 mg/kg, iv by LC/MS/MS analysis; format: ADME, organism-based; settings: in vivo; summary of the method: as §6
[24] = Half-life in dog at 5 mg/kg, po or 1 mg/kg, iv by LC/MS/MS analysis; format: ADME, organism-based, Canis lupus familiaris; settings: in vivo; summary of the method: as §6
[25] = Cmax in rat plasma at 10 mg/kg, po or 3 mg/kg, iv by LC/MS/MS analysis; format: ADME, organism-based; design: dose 10 mg/kg; summary of the method: as §5
[26] = Tmax in rat at 10 mg/kg, po or 3 mg/kg, iv by LC/MS/MS analysis; format: ADME, organism-based; settings: in vivo; summary of the method: as §6
[27] = Oral bioavailability in mouse at 10 mg/kg by LC/MS/MS analysis; format: ADME, organism-based; settings: in vivo; summary of the method: as §6
[28] = target: Free fatty acid receptor 1 (Mus musculus) (UniProt Q76JU9); assay: Agonist activity at GPR40 in mouse pancreatic islets assessed as induction of glucose-mediated insulin secretion measured after 90 mins in EBSS buffer by ELISA; settings: filed as agonist
[29] = Drug metabolism in human hepatocytes assessed as glucuronidation by LC-MS/MS analysis; format: ADME, cell-based, Hepatocyte
[30] = Drug metabolism in human hepatocytes assessed as N-dealkylation by LC-MS/MS analysis; format: ADME, cell-based, Hepatocyte
[31] = Drug metabolism in rat hepatocytes assessed as N-dealkylation by LC-MS/MS analysis; format: ADME, cell-based, Hepatocyte
[32] = Drug metabolism in dog hepatocytes assessed as oxidation by LC-MS/MS analysis; format: ADME, cell-based, Canis lupus familiaris, Hepatocyte
[33] = Drug metabolism in mouse hepatocytes assessed as oxidation by LC-MS/MS analysis; format: ADME, cell-based, Hepatocyte
[34] = Drug metabolism in mouse hepatocytes assessed as N-dealkylation by LC-MS/MS analysis; format: ADME, cell-based, Hepatocyte
[35] = Drug metabolism in dog urine assessed as N-dealkylation by LC-MS/MS analysis; format: ADME, tissue-based, Canis lupus familiaris
[36] = AUC in hyperglycemic Balb/c mouse plasma at 5.6 mg/kg measured upto 60 mins; format: ADME, organism-based; design: dose 5.6 mg/kg, time <=60
[37] = Drug distribution in C57BL/6 mouse spleen at 3 microg/kg, iv administered as single dose observed at 20 to 40 mins by LC-MS/MS analysis; format: ADME, organism-based; settings: in vivo, 0.003 mg/kg, time 20-40 min, dose 3 µg/kg
Summary of the method: (§7)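 Tracer microdose study in fed male C57BL/6 mice: single 3 μg/kg IV dose in 25% HP-BCD. Mice were killed by cervical dislocation, and spleen, ascending colon, skeletal muscle and plasma were sampled at 20 and 40 min.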

[38] = Drug distribution in C57BL/6 mouse colon at 3 microg/kg, iv administered as single dose observed at 20 to 40 mins by LC-MS/MS analysis; format: ADME, organism-based; settings: in vivo, 0.003 mg/kg, time 20-40 min, dose 3 µg/kg; summary of the method: as §7

Chain of Free fatty acid receptor 1 (O14842 whole entry): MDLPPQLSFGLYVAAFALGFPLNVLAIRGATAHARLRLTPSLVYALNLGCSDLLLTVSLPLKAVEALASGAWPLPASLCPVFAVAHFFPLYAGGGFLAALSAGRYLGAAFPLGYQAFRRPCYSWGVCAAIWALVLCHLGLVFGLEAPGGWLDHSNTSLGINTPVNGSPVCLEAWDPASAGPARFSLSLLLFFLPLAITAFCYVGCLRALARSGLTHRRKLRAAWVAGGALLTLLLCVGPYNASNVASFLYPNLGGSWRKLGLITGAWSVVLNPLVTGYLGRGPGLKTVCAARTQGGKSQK
Chain of Free fatty acid receptor 1 (Mus musculus) (Q76JU9 whole entry): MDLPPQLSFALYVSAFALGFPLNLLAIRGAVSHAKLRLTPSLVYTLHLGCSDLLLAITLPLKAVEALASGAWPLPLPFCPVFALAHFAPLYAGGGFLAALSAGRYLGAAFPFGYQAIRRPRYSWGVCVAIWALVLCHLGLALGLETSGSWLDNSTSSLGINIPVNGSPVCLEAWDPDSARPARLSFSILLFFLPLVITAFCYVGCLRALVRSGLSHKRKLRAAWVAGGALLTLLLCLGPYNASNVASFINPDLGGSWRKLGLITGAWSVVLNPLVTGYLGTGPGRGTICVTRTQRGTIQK

O=C(O)CCc1ccc(OCc2ccc(CN3CCC4(C=Cc5ccccc54)CC3)cc2)cc1F
K [1]: 0.0866 min⁻¹

CC#C[C@@H](CC(=O)O)c1ccc(OCc2ccc(CN3CCCc4cccc(OC)c43)s2)cc1
Drug metabolism [2]: Metabolite_Detected
Drug metabolism [3]: Metabolite_Detected
clearance [4]: 3.8 mL/min/kg
half-life [5]: 5.6 h
Cmax [6]: 4140 ng/mL
Tmax [7]: 1 h
Tmax [8]: 0.5 h
half-life [9]: 5.6 h
half-life [10]: 4.2 h
Cmax [11]: 2000 ng/mL
Cmax [12]: 3780 ng/mL
Tmax [13]: 4 h
half-life [14]: 14.5 h
Cmax [15]: 7950 ng/mL
Tmax [16]: 4 h
AUC(0-inf) [17]: 97300 ng·h/mL

CC#C[C@@H](CC(=O)O)c1ccc(OCc2ccc(CN3CCC4(C=Cc5ccccc54)CC3)cc2)cc1 [LY2881835]
AUC at 1 h [18]: 218 ng·h/mL
Drug metabolism [19]: Metabolite_Detected
Drug metabolism [20]: Metabolite_Detected
K [1]: 0.00822 min⁻¹
clearance [21]: 11.6 mL/min/kg
Vd [22]: 0.8 L/kg
half-life [23]: 2.1 h
half-life [24]: 5.05 h
Cmax [25]: 11200 ng/mL
Tmax [26]: 0.25 h
bioavailability [27]: 64%
Activity [28]: Active

CC#C[C@@H](CC(=O)O)c1ccc(OCc2ccc(CN3CCC4(CCc5ccccc54)CC3)s2)cc1
Drug metabolism [29]: Metabolite_Detected
Drug metabolism [30]: Metabolite_Detected
Drug metabolism [31]: Metabolite_Detected
Drug metabolism [32]: Metabolite_Detected
Drug metabolism [33]: Metabolite_Detected
Drug metabolism [34]: Metabolite_Detected
clearance [4]: 20 mL/min/kg
half-life [5]: 1.6 h
Cmax [6]: 829 ng/mL
Tmax [7]: 2 h
Tmax [8]: 2 h
half-life [9]: 2 h
half-life [10]: 1.7 h
Drug metabolism [35]: Metabolite_Detected
AUC at 1 h [36]: 898 ng·h/mL

CC#C[C@@H](CC(=O)O)c1ccc(OCc2ccc(CN3CCC4(C=Cc5ccccc54)CC3)s2)cc1
Drug metabolism [29]: Metabolite_Detected
Drug metabolism [30]: Metabolite_Detected
Drug metabolism [31]: Metabolite_Detected
Drug uptake [37]: Active
Drug uptake [38]: Active
